The source made the active and inactive calls. The rule behind the calls is not given here.
Legend:
Mus musculus [1] = experiment: Neurotoxicity in mouse at 30 to 300 mg/kg, ip after 0.5 hrs by rotarod method; assay type: toxicity, organism-based; set-up: dose 30-300 mg/kg, route intraperitoneal; conditions: in vivo
Procedure, shortened: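 Mice given 30, 100 and 300 mg/kg by intraperitoneal injection; animals scored for mortality and neurotoxicity at 0.5 and 4 h after dosing.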

Mus musculus [2] = experiment: Toxicity in mouse assessed as mortality at 30 to 300 mg/kg, ip after 0.5 to 4 hrs; assay type: organism-based; set-up: dose 30-300 mg/kg, route intraperitoneal; conditions: in vivo
Procedure, shortened: (§1)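 Mice dosed intraperitoneally at 30, 100 and 300 mg/kg; animals observed for deaths and neurological deficit at 0.5 and 4 h after injection.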

[3] = Anticancer activity against human Molt4/C8 cells after 72 hrs; assay type: functional, cell-based; conditions: MOLT-4, 72 h
CCRF-CEM [4] = experiment: Anticancer activity against human CEM cells after 72 hrs; assay type: functional, cell-based
L1210 [5] = experiment: Anticancer activity against mouse L1210 cells after 48 hrs; assay type: functional, cell-based; conditions: L1210, 48 h
HCT-116 = experiment: Anticancer activity against human HCT116 cells; assay type: functional, cell-based
KM12 = experiment: Anticancer activity against human KM12 cells; assay type: functional, cell-based
HL-60 [6] = experiment: Anticancer activity against human HL60 cells; assay type: functional, cell-based
HSC-3 [7] = experiment: Cytotoxicity against human HSC3 cells after 48 hrs; assay type: functional; conditions: HSC-3, 48 h
HSC-3 [8] = experiment: Selectivity index, ratio of average CC50 for normal human cell line to CC50 for human HSC3 cells
Mus musculus [9] = experiment: Neurotoxicity in mouse at 30 to 300 mg/kg, ip after 0.5 to 4 hrs by rotarod method; assay type: toxicity, organism-based; set-up: dose 30-300 mg/kg, route intraperitoneal; conditions: in vivo; procedure, shortened: as §1
CCRF-CEM [10] = experiment: Ratio of melphalan IC50 to compound IC50 for human CEM cells; assay type: functional
HL-60 [11] = experiment: Selectivity index, ratio of average CC50 for normal human cell line to CC50 for human HL-60 cells
L1210 [12] = experiment: Ratio of melphalan IC50 to compound IC50 for mouse L1210 cells; assay type: functional
HCT-15 = experiment: Anticancer activity against human HCT15 cells; assay type: functional, cell-based
RPMI-8226 = experiment: Anticancer activity against human RPMI8226 cells; assay type: functional, cell-based
MOLT-4 = experiment: Ratio of melphalan IC50 to compound IC50 for human Molt4/C8 cells; assay type: functional
HSC-4 [13] = experiment: Selectivity index, ratio of average CC50 for normal human cell line to CC50 for human HSC4 cells
HSC-2 [14] = experiment: Selectivity index, ratio of average CC50 for normal human cell line to CC50 for human HSC2 cells
SW-620 = experiment: Anticancer activity against human SW620 cells; assay type: functional, cell-based
HSC-4 [15] = experiment: Cytotoxicity against human HSC4 cells after 48 hrs; assay type: functional; conditions: HSC-4, 48 h
HT-29 = experiment: Anticancer activity against human HT-29 cells; assay type: functional, cell-based
HL-60 [16] = experiment: Cytotoxicity against human HL60 cells after 48 hrs; assay type: functional; conditions: HL-60, 48 h
HCC 2998 = experiment: Anticancer activity against human HCC2998 cells; assay type: functional, cell-based
HSC-2 [17] = experiment: Cytotoxicity against human HSC2 cells after 48 hrs; assay type: functional; conditions: HSC-2, 48 h
K562 = experiment: Anticancer activity against human K562 cells; assay type: functional, cell-based
CCRF-CEM [18] = experiment: Anticancer activity against human CCRF-CEM cells; assay type: functional, cell-based
COLO 205 = experiment: Anticancer activity against human COLO205 cells; assay type: functional, cell-based
[19] = Cytotoxicity against human HPLF cells after 48 hrs; assay type: cell-based
[20] = Cytotoxicity against human HGF cells after 48 hrs; assay type: cell-based
[21] = Cytotoxicity against human HPC cells after 48 hrs; assay type: cell-based
Rattus norvegicus [22] = experiment: Toxicity in rat assessed as mortality at 50 mg/kg, po measured upto 4 hrs; assay type: organism-based; set-up: dose 50 mg/kg, route oral; conditions: in vivo
Procedure, shortened: (§2)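 Rats given a single oral dose of 50 mg/kg; monitored intermittently over 4 h for fatalities and neurological deficit.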

Rattus norvegicus [23] = experiment: Neurotoxicity in rat at 50 mg/kg, po measured upto 4 hrs by rotarod method; assay type: toxicity, organism-based; set-up: dose 50 mg/kg, route oral; conditions: in vivo; procedure, shortened: as §2
[24] = Toxicity in mouse harboring P-388 cells; assay type: organism-based
[25] = Toxicity in mouse harboring L1210 cells; assay type: organism-based
HSC-2 [26] = experiment: Induction of mitochondrial pathway-dependent apoptosis in human HSC2 cells assessed as caspase 3 activation at 1 to 3 uM; assay type: functional, cell-based
Procedure, shortened: (§3)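 Caspase-3 activity measured in lysates of treated HL-60 and HSC-2 cells: 100 μg protein per assay, incubated 2 h with the substrate. Mean ± SD of three experiments.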

HL-60 [27] = experiment: Induction of mitochondrial pathway-dependent apoptosis in human HL60 cells assessed as DNA fragmentation at 0.5 to 8 uM after 6 hrs by agarose gel electrophoresis; assay type: functional, cell-based
Procedure, shortened: (§4)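 Cells exposed 6 h to a range of concentrations; a UV-irradiated comparison was given 1 min of UV. Treated and control cells were then held 3 h in regular culture medium, after which DNA was extracted and run on 2% agarose gel electrophoresis.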

HL-60 [28] = experiment: Induction of mitochondrial pathway-dependent apoptosis in human HL60 cells assessed as caspase 3 activation at 1 to 3 uM; assay type: functional, cell-based; procedure, shortened: as §3
HSC-2 [29] = experiment: Induction of mitochondrial pathway-dependent apoptosis in human HSC2 cells assessed as DNA fragmentation at 0.5 to 8 uM after 6 hrs by agarose gel electrophoresis; assay type: functional, cell-based; procedure, shortened: as §4

Structure (SMILES) | Activity (Mus musculus [2]) | IC50 [3] [nM] | IC50 (CCRF-CEM [4]) [nM] | IC50 (L1210 [5]) [nM] | IC50 (HCT-116) [nM] | CC50 (HSC-3 [7]) [nM] | Ratio (HSC-3 [8]) | Activity (Mus musculus [9]) | Ratio IC50 (CCRF-CEM [10]) | Ratio (HL-60 [11]) | Ratio IC50 (MOLT-4) | Ratio (HSC-4 [13]) | Ratio (HSC-2 [14]) | CC50 (HSC-4 [15]) [nM] | IC50 (HT-29) [nM] | CC50 (HL-60 [16]) [nM] | CC50 (HSC-2 [17]) [nM] | CC50 at 48 h [19] [nM] | CC50 at 48 h [20] [nM] | CC50 at 48 h [21] [nM] | further results
O=C1/C(=C/c2ccccc2)CN(C(=O)CCSCCS(=O)(=O)O)C/C1=C\c1ccccc1 | Non-toxic | 143000 | 125000 | 234000 |  |  |  |  |  |  |  |  |  |  |  |  |  |  |  |  | Activity (Mus musculus [1]): Toxic
COc1ccc(/C=C2\CN(C(=O)CCSCCO)C/C(=C\c3ccc(OC)cc3)C2=O)cc1 | Non-toxic | 1660 | 3510 | 19600 | 1510 | 3300 | 4.8 | Non-toxic | 6.6 | 4.9 | 2 | 6.5 | 6.5 | 2400 | 2400 | 3200 | 2410 | 16000 | 17000 | 14000 | IC50 (KM12): 1980 nM; IC50 (HL-60 [6]): 1700 nM; Ratio IC50 (L1210 [12]): 6.6; IC50 (HCT-15): 2190 nM; IC50 (RPMI-8226): 330 nM; IC50 (SW-620): 2140 nM; IC50 (HCC 2998): 2000 nM; IC50 (K562): 2880 nM; IC50 (CCRF-CEM [18]): 470 nM; IC50 (COLO 205): 2510 nM
Cc1ccc(/C=C2\CN(C(=O)CCSCCO)C/C(=C\c3ccc(C)cc3)C2=O)cc1 | Non-toxic | 1850 | 1100 | 5910 |  | 1700 | 4.9 | Non-toxic | 2.3 | 4 |  | 6.9 | 9.4 | 1200 |  | 2100 | 890 | 8400 | 9100 | 7500 | Activity (Rattus norvegicus [22]): Non-toxic; Activity (Rattus norvegicus [23]): Non-toxic
O=C1/C(=C/c2ccccc2)CN(C(=O)CCSCCO)C/C1=C\c1ccccc1 |  | 660 | 570 | 3800 |  | 2800 | 5.3 |  | 4.3 | 8.7 | 4.9 | 11.3 | 9.2 | 1300 |  | 1700 | 1600 | 13000 | 17000 | 14000 | 
N[C@@H](Cc1ccc(N(CCCl)CCCl)cc1)C(=O)O [MELPHALAN] |  |  |  |  |  | 25000 | 8.4 |  |  | 150 |  | 6.6 | 24.1 | 32000 | 46800 | 1400 | 8700 |  |  |  | LD50 [24]: 21.7 mg/kg; LD50 [25]: 21.7 mg/kg
O=C1/C(=C/c2ccc([N+](=O)[O-])cc2)CN(C(=O)CCSCCO)C/C1=C\c1ccc([N+](=O)[O-])cc1 | Non-toxic | 490 | 480 | 3920 | 110 | 690 | 8.5 | Non-toxic | 5.1 | 13.3 | 6.7 | 15.5 | 17.3 | 380 | 100 | 440 | 340 | 6400 | 5400 | 5800 | IC50 (KM12): 170 nM; IC50 (HL-60 [6]): 100 nM; Activity (HSC-2 [26]): inactive; Ratio IC50 (L1210 [12]): 96; IC50 (HCT-15): 210 nM; IC50 (RPMI-8226): 20 nM; Activity (HL-60 [27]): Active; IC50 (SW-620): 70 nM; Activity (HL-60 [28]): Active; Activity (HSC-2 [29]): inactive; IC50 (HCC 2998): 280 nM; IC50 (K562): 60 nM; IC50 (CCRF-CEM [18]): 40 nM; IC50 (COLO 205): 60 nM

Reference: ChEMBL document CHEMBL1772966, “3,5-Bis(benzylidene)-1-[3-(2-hydroxyethylthio)propanoyl]piperidin-4-ones: a novel cluster of potent tumor-selective cytotoxins” (J Med Chem, 2011)
